In ChEMBL document CHEMBL2413001, “Exploring pyrimidine-substituted curcumin analogues: design, synthesis and effects on EGFR signaling” (Bioorg Med Chem, 2013):
Active and inactive are the calls of the source. The rule behind the calls is not given here.

Assays:
HCT-116 [1] = test: Induction of apoptosis in human HCT116 cells assessed as ratio of Bax to Bcl-2 expression at 5 uM after 72 hrs by Western blot analysis relative to control; type: functional
Procedure, shortened: (§1)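 HCT116 only, seeded at 8 × 10⁴ cells/ml in 15 cm dishes for 24 h, then treated for 72 h at 20 µM or at 5, 10 and 20 µM. Lysed in Triton lysis buffer (pH 7.5) with inhibitors, sonicated, and protein assayed by BCA. Western blots were developed by ECL. Band intensities were normalized to β-actin, as means of three independent experiments; the Bax/Bcl-2 ratio was expressed relative to untreated control.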

HCT-116 [2] = test: Induction of apoptosis in human HCT116 cells assessed as ratio of Bax to Bcl-2 expression at 10 uM after 72 hrs by Western blot analysis relative to control; type: functional; procedure, shortened: as §1
HCT-116 [3] = test: Induction of apoptosis in human HCT116 cells assessed as ratio of Bax to Bcl-2 expression at 20 uM after 72 hrs by Western blot analysis relative to control; type: functional; procedure, shortened: as §1
HCT-116 [4] = test: Induction of apoptosis in human HCT116 cells assessed as increase in Bax expression after 72 hrs by Western blot analysis; type: functional, cell-based; procedure, shortened: as §1
HCT-116 [5] = test: Induction of apoptosis in human HCT116 cells assessed as reduction in Bcl-2 expression after 72 hrs by Western blot analysis; type: functional, cell-based; procedure, shortened: as §1
HCT-116 [6] = test: Induction of apoptosis in human HCT116 cells assessed as effect on HSP-90 expression after 72 hrs by Western blot analysis; type: functional, cell-based; procedure, shortened: as §1
HCT-116 [7] = test: Induction of apoptosis in human HCT116 cells assessed as effect on HSP-70 expression after 72 hrs by Western blot analysis; type: functional, cell-based; procedure, shortened: as §1
HCT-116 [8] = test: Induction of apoptosis in human HCT116 cells assessed as PARP cleavage after 72 hrs by Western blot analysis; type: functional, cell-based; procedure, shortened: as §1
HCT-116 [9] = test: Induction of apoptosis in human HCT116 cells assessed as caspase-3 activation after 72 hrs by Western blot analysis; type: functional, cell-based; procedure, shortened: as §1
[10] = molecular target: Epidermal growth factor receptor (Homo sapiens) (UniProt P00533); test: Inhibition of EGFR signaling in human HCT116 cells assessed as effect on CDK4 expression at 5 to 20 uM after 24 hrs by Western blot analysis; type: cell-based; conditions: HCT-116
Sequence of Epidermal growth factor receptor (Homo sapiens) (P00533 whole entry): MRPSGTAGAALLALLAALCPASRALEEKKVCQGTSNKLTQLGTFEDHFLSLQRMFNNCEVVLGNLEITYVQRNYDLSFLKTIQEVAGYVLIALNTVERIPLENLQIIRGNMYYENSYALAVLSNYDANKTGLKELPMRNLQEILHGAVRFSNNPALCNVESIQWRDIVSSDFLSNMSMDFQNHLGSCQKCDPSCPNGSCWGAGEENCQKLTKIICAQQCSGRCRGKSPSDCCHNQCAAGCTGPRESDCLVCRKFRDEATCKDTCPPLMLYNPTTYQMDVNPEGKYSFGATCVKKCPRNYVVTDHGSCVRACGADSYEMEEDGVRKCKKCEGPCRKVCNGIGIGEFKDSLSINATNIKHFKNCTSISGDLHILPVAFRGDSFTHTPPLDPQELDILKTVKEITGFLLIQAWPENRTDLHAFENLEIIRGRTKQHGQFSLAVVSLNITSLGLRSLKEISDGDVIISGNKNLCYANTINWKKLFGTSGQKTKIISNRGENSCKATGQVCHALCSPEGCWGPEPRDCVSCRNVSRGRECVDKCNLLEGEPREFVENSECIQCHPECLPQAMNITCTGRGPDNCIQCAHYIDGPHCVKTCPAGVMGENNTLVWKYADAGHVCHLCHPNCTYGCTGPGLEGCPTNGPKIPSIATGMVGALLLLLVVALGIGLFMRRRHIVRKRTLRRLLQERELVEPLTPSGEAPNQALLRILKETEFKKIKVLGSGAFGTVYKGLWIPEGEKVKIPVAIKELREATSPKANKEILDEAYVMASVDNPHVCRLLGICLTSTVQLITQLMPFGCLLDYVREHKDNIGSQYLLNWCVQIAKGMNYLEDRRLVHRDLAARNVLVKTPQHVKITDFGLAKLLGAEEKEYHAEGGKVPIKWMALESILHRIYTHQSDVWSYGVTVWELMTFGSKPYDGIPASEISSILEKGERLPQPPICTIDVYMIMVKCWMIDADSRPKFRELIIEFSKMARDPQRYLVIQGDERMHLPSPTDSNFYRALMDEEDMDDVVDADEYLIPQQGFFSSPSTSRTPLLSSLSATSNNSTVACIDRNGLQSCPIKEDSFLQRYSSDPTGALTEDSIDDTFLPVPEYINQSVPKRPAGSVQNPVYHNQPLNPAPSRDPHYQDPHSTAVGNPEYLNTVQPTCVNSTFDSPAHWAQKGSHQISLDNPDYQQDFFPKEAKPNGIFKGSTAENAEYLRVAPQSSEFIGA

[11] = molecular target: Epidermal growth factor receptor (Homo sapiens) (UniProt P00533); test: Inhibition of EGFR signaling in human HCT116 cells assessed as inhibition of Rb expression after 24 hrs by Western blot analysis; type: cell-based; conditions: HCT-116
[12] = molecular target: Epidermal growth factor receptor (Homo sapiens) (UniProt P00533); test: Inhibition of EGFR signaling in human HCT116 cells assessed as effect on CDK2 expression at 5 to 20 uM after 24 hrs by Western blot analysis; type: cell-based; conditions: HCT-116
[13] = molecular target: Epidermal growth factor receptor (Homo sapiens) (UniProt P00533); test: Inhibition of EGFR signaling in human HCT116 cells assessed as inhibition of cyclin E1 expression after 24 hrs by Western blot analysis; type: cell-based; conditions: HCT-116
[14] = molecular target: Epidermal growth factor receptor (Homo sapiens) (UniProt P00533); test: Inhibition of EGFR signaling in human HCT116 cells assessed as inhibition of cyclin D1 expression after 24 hrs by Western blot analysis; type: cell-based; conditions: HCT-116
[15] = molecular target: Epidermal growth factor receptor (Homo sapiens) (UniProt P00533); test: Inhibition of EGFR signaling in human HCT116 cells assessed as induction of p21 WAF-1/CIP-1 expression at 5 uM after 24 hrs by Western blot analysis relative to control; type: cell-based; conditions: HCT-116
[16] = molecular target: Epidermal growth factor receptor (Homo sapiens) (UniProt P00533); test: Inhibition of EGFR signaling in human HCT116 cells assessed as induction of p21 WAF-1/CIP-1 expression at 10 uM after 24 hrs by Western blot analysis relative to control; type: cell-based; conditions: HCT-116
[17] = molecular target: Epidermal growth factor receptor (Homo sapiens) (UniProt P00533); test: Inhibition of EGFR signaling in human HCT116 cells assessed as induction of p21 WAF-1/CIP-1 expression at 20 uM after 24 hrs by Western blot analysis relative to control; type: cell-based; conditions: HCT-116
HCT-116 [18] = test: Cell cycle arrest in human HCT116 cells assessed as accumulation at G0/G1 phase at 5 uM after 24 hrs by flow cytometry relative to control; type: functional, cell-based
Procedure, shortened: (§2)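 HCT116 or HT29 cells seeded at 4 × 10⁴ cells/ml in 6-well plates and left 24 h to attach, then exposed for 24 h in complete McCoy's 5A (5% FBS) with 0.1% DMSO final, at 5, 10 or 20 µM. Floating and trypsinized cells were pooled, PBS-washed, fixed overnight in 70% ethanol at 4 °C and stained with PI/RNase for 15 min at room temperature. Flow DNA content gave G0/G1, S and G2/M fractions as fold of control, from three independent assays.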

HT-29 [19] = test: Cell cycle arrest in human HT-29 cells assessed as accumulation at G0/G1 phase at 5 uM after 24 hrs by flow cytometry relative to control; type: functional, cell-based; procedure, shortened: as §2
HT-29 [20] = test: Cell cycle arrest in human HT-29 cells assessed as increase in G2/M population at 10 uM after 24 hrs by flow cytometry relative to control; type: functional; procedure, shortened: as §2
HT-29 [21] = test: Cell cycle arrest in human HT-29 cells assessed as increase in G2/M population at 5 uM after 24 hrs by flow cytometry relative to control; type: functional; procedure, shortened: as §2
HT-29 [22] = test: Cell cycle arrest in human HT-29 cells assessed as increase in G2/M population at 20 uM after 24 hrs by flow cytometry relative to control; type: functional; procedure, shortened: as §2
HCT-116 [23] = test: Cell cycle arrest in human HCT116 cells assessed as increase in G2/M population at 10 uM after 24 hrs by flow cytometry relative to control; type: functional; procedure, shortened: as §2
HCT-116 [24] = test: Cell cycle arrest in human HCT116 cells assessed as increase in G2/M population at 5 uM after 24 hrs by flow cytometry relative to control; type: functional; procedure, shortened: as §2
HCT-116 [25] = test: Cell cycle arrest in human HCT116 cells assessed as increase in G2/M population at 20 uM after 24 hrs by flow cytometry relative to control; type: functional; procedure, shortened: as §2
HCT-116 [26] = test: Inhibition of EGFR protein expression in human HCT116 cells after 72 hrs by Western blot analysis; type: functional, cell-based
Procedure, shortened: (§3)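 HCT116 or HT29 seeded at 8 × 10⁴ cells/ml in 15 cm dishes for 24 h, then treated for 72 h at 20 µM or at 5, 10 and 20 µM. Whole-cell lysates were made in Tris-HCl/NaCl/Triton buffer with phosphatase and protease inhibitors (pH 7.5), sonicated and cleared at 10,000g; protein was measured by BCA. Blots were blocked in 5% milk/TBST and developed by ECL. P-EGFR(Tyr1068) and total EGFR bands were normalized to β-tubulin, as means of three experiments.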

HT-29 [27] = test: Inhibition of EGFR protein expression in human HT-29 cells after 72 hrs by Western blot analysis; type: functional, cell-based; procedure, shortened: as §3
[28] = molecular target: Epidermal growth factor receptor (Homo sapiens) (UniProt P00533); test: Inhibition of EGFR phosphorylation at Tyr1068 residue in human HCT116 cells after 72 hrs by Western blot analysis; type: cell-based; conditions: HCT-116; procedure, shortened: as §3
[29] = molecular target: Epidermal growth factor receptor (Homo sapiens) (UniProt P00533); test: Inhibition of EGFR phosphorylation at Tyr1068 residue in human HT-29 cells after 72 hrs by Western blot analysis; type: cell-based; procedure, shortened: as §3
HT-29 [30] = test: Cytotoxicity against human HT-29 cells assessed as growth inhibition after 48 hrs by resazurin assay; type: functional, cell-based; conditions: for IC50: HT-29, 48 h
Procedure, shortened: (§4)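 HCT116 or HT29 seeded at 2000 cells/well, grown 24 h, then given fresh complete McCoy's 5A (5% FBS, 0.1% DMSO final) containing serial compound concentrations for 48 h. Resazurin was added for 16 h and fluorescence read at ex 544/em 595 nm as a measure of living cells. IC50 was calculated by the Logit approach; values are mean ± SD.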

HCT-116 [31] = test: Cytotoxicity against human HCT116 cells assessed as growth inhibition after 48 hrs by resazurin assay; type: functional, cell-based; conditions: for IC50: HCT-116, 48 h; procedure, shortened: as §4

Work on `COc1ccc(/C=C/c2cc(/C=C/c3ccc(OC)c(OC)c3)nc(NCCO)n2)cc1OC` yielded a Ratio (HCT-116 [1]) of 2.1, a Ratio (HCT-116 [2]) of 17 and a Ratio (HCT-116 [3]) of 19. For the same compound, the Activity (HCT-116 [4]) was “Dose-dependent effect”, the Activity (HCT-116 [5]) was “Dose-dependent effect” and the Activity (HCT-116 [6]) was “Dose-dependent effect”. The Activity (HCT-116 [7]) was “Dose-dependent effect”, the Activity (HCT-116 [8]) was “Dose-dependent effect” and the Activity (HCT-116 [9]) was “Dose-dependent effect”. For the same compound, the inhibition [10] was “inactive”, the inhibition [11] was “Dose-dependent effect” and the inhibition [12] was “inactive”. The inhibition [13] was “Dose-dependent effect”, the inhibition [14] was “Dose-dependent effect” and the fold change (FC) [15] was 21.4. The fold change (FC) [16] was 28.6, the fold change (FC) [17] was 25.7 and the Activity (HCT-116 [18]) was “Active”. For the same compound, the Activity (HT-29 [19]) was “Active”, the “fold change (FC)” value (HT-29 [20]) was 1.94 and the “fold change (FC)” value (HT-29 [21]) was 1.86. The “fold change (FC)” value (HT-29 [22]) was 2.4, the “fold change (FC)” value (HCT-116 [23]) was 1.78 and the “fold change (FC)” value (HCT-116 [24]) was 1.54. The “fold change (FC)” value (HCT-116 [25]) was 2.05, the inhibition (HCT-116 [26]) was “Dose-dependent effect” and the inhibition (HT-29 [27]) was “Dose-dependent effect”. The inhibition [28] was “Dose-dependent effect”, the inhibition [29] was “Dose-dependent effect” and the “growth inhibition (GI)” value (HT-29 [30]) was “Dose-dependent effect”. For the same compound, the IC50 (HT-29 [30]) was 7.1 µM, the “growth inhibition (GI)” value (HCT-116 [31]) was “Dose-dependent effect” and the IC50 (HCT-116 [31]) was 6.2 µM.

In the case of `CCCNc1nc(/C=C/c2ccc(OC)c(OC)c2)cc(/C=C/c2ccc(OC)c(OC)c2)n1`, the “growth inhibition (GI)” value (HT-29 [30]) is reported as “Dose-dependent effect”, the IC50 (HT-29 [30]) is reported as > 100 µM and the “growth inhibition (GI)” value (HCT-116 [31]) is reported as “Dose-dependent effect”. For the same compound, the IC50 (HCT-116 [31]) was 28 µM.

With `CCCNc1nc(/C=C/c2cc(OC)c(OC)c(OC)c2)cc(/C=C/c2cc(OC)c(OC)c(OC)c2)n1` the IC50 (HT-29 [30]) was > 100 µM, the “growth inhibition (GI)” value (HCT-116 [31]) was “Dose-dependent effect” and the IC50 (HCT-116 [31]) was 21.9 µM.
